Only some compounds are listed: those with a hit (about 2.3% of all), similar ones and a draw of the others.
OXTR potentiator – potentiates the human oxytocin receptor response | P30559 | activation, % at 3 µM | 0.061% of 320,000 active | CHO-OTR cells, Fluo-8 calcium fluorescence, potentiator mode; 0% = oxytocin EC15, 100% = EC100;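 active = activation above that plate's cutoff, the mean activation of tested compounds plus 3 SD, cut at about 6.6% in these data, passing the limit was not always enough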;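 note: 100% uses oxytocin at 75 nM as the full agonist control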
Target sequence (P30559 whole entry, looked up): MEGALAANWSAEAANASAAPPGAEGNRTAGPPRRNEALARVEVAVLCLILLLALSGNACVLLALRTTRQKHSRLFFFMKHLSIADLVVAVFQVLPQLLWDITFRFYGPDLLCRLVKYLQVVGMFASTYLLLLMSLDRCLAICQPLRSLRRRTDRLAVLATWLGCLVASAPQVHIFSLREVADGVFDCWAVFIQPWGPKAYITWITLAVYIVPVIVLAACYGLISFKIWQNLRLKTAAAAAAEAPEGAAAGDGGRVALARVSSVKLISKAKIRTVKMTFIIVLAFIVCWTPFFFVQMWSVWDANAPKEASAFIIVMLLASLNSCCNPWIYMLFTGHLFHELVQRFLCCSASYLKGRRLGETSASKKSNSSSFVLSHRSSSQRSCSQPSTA
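Replication – single well per compound, singlicate · Assay system – CHO cell line stably expressing human OTR · Timing – 6 min pre-incubation, 100 s read · Measure – normalized max/min fluorescence ratio, % activation · Doses – 3.0 µM, one dose · Detection – Fluo-8 calcium dye fluorescence · Probe or stimulus – oxytocin near EC15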
TAAR1 antag – human TAAR1 antagonism. Q96RJ0. CHO RD-HGA16 TAAR1, Fluo-8 calcium fluorescence, antagonist. inhibition, % at 3 µM. 1.5% of 360,000 active. AID 624466;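 active = inhibition above a per-plate cutoff, the mean inhibition of test compounds on that plate plus 3 SD, cut at about 49% in these data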;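 note: 0% = DMSO plus EC80 beta-PEA response and 100% = DMSO alone without agonist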
Target sequence (Q96RJ0 whole entry, looked up): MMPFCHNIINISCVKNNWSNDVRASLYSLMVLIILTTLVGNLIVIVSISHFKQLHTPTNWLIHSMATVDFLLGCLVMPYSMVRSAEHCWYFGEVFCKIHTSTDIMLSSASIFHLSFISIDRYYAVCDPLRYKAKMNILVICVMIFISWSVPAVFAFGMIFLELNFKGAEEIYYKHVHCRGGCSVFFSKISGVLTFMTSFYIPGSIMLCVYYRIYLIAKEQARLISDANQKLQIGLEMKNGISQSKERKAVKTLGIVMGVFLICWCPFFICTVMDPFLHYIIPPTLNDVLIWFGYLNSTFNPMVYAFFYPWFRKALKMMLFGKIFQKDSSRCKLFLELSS
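Assay system: RD-HGA16 CHO cells with stable hTAAR1 and Gα16 / Reagent: EC80 β-phenethylamine stimulus / Doses: 3 µM, single point / Timing: dye loading 75 min at 37 °C, then 30 min room temperature / Measured by: Fluo-8 intracellular calcium dye fluorescence, real-time kinetic reads / Controls: vehicle wells and EC80 agonist wells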
TAAR1 ag – human TAAR1 agonism; 0.99% of 360,000 active; Q96RJ0; activation, % at 3 µM; CHO RD-HGA16 TAAR1, Fluo-8 calcium fluorescence; vehicle wells 0%, saturating PEA agonist 100%; AID 624467;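 active = activation above the mean activation of all test compounds in the run plus 3 SD, cut at about 38% in these data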
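Assay system – CHO-derived RD-HGA16 cells with stable Gα16 and human TAAR1 · Compound dosing – one-point dosing at 3 µM (nominal) · Incubation – 17-24 h seeding, 75 min 37 °C dye, 30 min RT · Measured by – kinetic Fluo-8 calcium fluorescence · Control set – DMSO vehicle as 0%, PEA at EC100 as 100% · Repeats – single well for each compound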
OXTR ag – agonists of human oxytocin receptor; P30559; CHO-OTR cells, Fluo-8 calcium fluorescence; normalized: DMSO 0%, oxytocin 100%; activation, % at 3 µM; 0.32% of 320,000 active; AID 2435;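 active = activation above the mean of all tested compounds plus 3 SD, cutoff set per screening run, cut at about 20% in these data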;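 note: peak over basal fluorescence ratio from a 100 s FLIPR kinetic read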
V1aR counter – activates human V1a receptor in oxytocin agonist counter-screen. P37288. CHO-V1R cells, Fluo-8 calcium fluorescence, agonist mode; 0% DMSO, 100% 3 nM vasopressin. activation, % at 3 µM. 0.25% of 320,000 active;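 active = activation above the mean activation of all tested compounds plus 3 SD, per screening run, cut at about 20% in these data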;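 note: signal is peak over basal fluorescence ratio across a 100 second FLIPR read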
nonsel antag count – nonselective antagonism, TAAR1 counter-screen. shares compounds with TAAR1 antag. 77% of 2,400 active. counterscreen cell line, calcium fluorescence, antagonist mode. AID 651780. inhibition, % at 3 µM; in the data active = inhibition above about 22%;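 note: CHO-Ga16 host cells stimulated with ATP at an EC80 level; 0% = agonist EC80 plus vehicle and 100% = vehicle without agonist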
TAAR1 antag conf – confirmation of human TAAR1 antagonists | shares compounds with TAAR1 antag | TAAR1-expressing cells, fluorescence antagonist read-out | inhibition, % at 3 µM | 40% of 2,400 active | AID 651785; in the data active = inhibition above about 49%;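 note: CHO-Ga16 host cells challenged with agonist PEA near its EC80; 0% = agonist at EC80 plus vehicle and 100% = vehicle with no agonist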
Ga16 ag counter – nonselective Ga16 agonism, counter-screen; shares compounds with TAAR1 antag; Ga16-expressing cells, calcium fluorescence, agonist counterscreen; activation, % at 3 µM; 18% of 2,400 active; AID 651953; in the data active = activation above about 12%;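 note: 0% = vehicle wells and 100% = saturating stimulus response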
TAAR1 ag counter – TAAR1 agonism, antagonist counter-screen | shares compounds with TAAR1 antag | hTAAR1 cell line, fluorescence activation, agonist mode | activation, % at 3 µM | 2% of 2,400 active; in the data active = activation above about 37%;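 note: CHO cells stably expressing TAAR1 with calcium dye readout; 0% = DMSO vehicle and 100% = full agonist response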
Starred values were filed as active, the others as inactive.

CC(C)(C)c1ccc(-c2nc(-c3ccncc3)no2)cc1 was read as OXTR potentiator -5.2, TAAR1 antag 106.2*, TAAR1 ag -2.7, OXTR ag -0.7, V1aR counter 0.1, nonsel antag count 15.2, TAAR1 antag conf 19.1, Ga16 ag counter 13.2* and TAAR1 ag counter 26.4.
For Cc1c(Br)cccc1NC(=O)C1(C)CCN1Cc1ccccc1OC(F)F (stereo unspecified) the results were TAAR1 antag 7.5 and TAAR1 ag -1.3.
For Cc1cccc(NC2=C(NCCO)C(=O)c3ccccc3C2=O)c1 the results were OXTR potentiator -0.7, TAAR1 antag -3.2, TAAR1 ag 1.2, OXTR ag -1.9 and V1aR counter -1.5.
`COc1ccccc1N(C)S(=O)(=O)c1ccc(C(=O)OCC(=O)NCc2cccs2)cc1` gave OXTR potentiator -5.7, TAAR1 antag 83.1*, TAAR1 ag 14.8, OXTR ag 1.2, V1aR counter 3.4, nonsel antag count 38.0*, TAAR1 antag conf 61.8*, Ga16 ag counter 10.4 and TAAR1 ag counter 13.3.
`COc1cc(/C=N/NC(=O)c2cc(-c3ccccc3OC(C)C)nc3ccccc23)ccc1O` gave OXTR potentiator -7.8, TAAR1 antag 57.3*, TAAR1 ag 7.7, OXTR ag 1.5, V1aR counter 1.1, nonsel antag count 13.4, TAAR1 antag conf 42.2, Ga16 ag counter 9.4 and TAAR1 ag counter 12.8.
Cc1ccc(C)c(S(=O)(=O)N2CCN(c3nc(-c4cccnc4)nc4ccccc34)CC2)c1 was read as OXTR potentiator -3.5, TAAR1 antag 60.6*, TAAR1 ag 5.1, OXTR ag -0.6, V1aR counter 0.2, nonsel antag count 13.0, TAAR1 antag conf 38.4, Ga16 ag counter 6.3 and TAAR1 ag counter 8.4.
C/C(N)=C(/C#N)C(=O)CN1C(=O)NC(Cc2c[nH]c3ccccc23)C1=O (stereo unspecified) was read as OXTR potentiator -9.6, TAAR1 antag -10.8, TAAR1 ag 8.3, OXTR ag -0.1 and V1aR counter 0.9.
CCN1C(=O)c2cccc3c(S(=O)(=O)N(C(=O)c4ccncc4)c4ccc(OC)cc4)ccc1c23 was read as OXTR potentiator -9.6, TAAR1 antag 66.4*, TAAR1 ag 12.9, OXTR ag 4.5, V1aR counter 3.2, nonsel antag count 31.4*, TAAR1 antag conf 42.5, Ga16 ag counter 6.4 and TAAR1 ag counter 4.2.
For O=C(/C=C/c1ccc(F)cc1)c1cc(Br)ccc1O the results were OXTR potentiator -5.4, TAAR1 antag -5.1, TAAR1 ag -2.2, OXTR ag -1.7 and V1aR counter -1.7.
Screening Cn1c(=O)c2[nH]c(COc3ccc(C(C)(C)C)cc3)nc2n(C)c1=O returned OXTR potentiator -7.5, OXTR ag 8.8 and V1aR counter 6.0.
O=C(O)c1cccc(-c2noc(-c3cccc(Cl)c3)n2)c1 was read as OXTR potentiator -3.7, TAAR1 antag -8.1, TAAR1 ag 5.9, OXTR ag 1.5 and V1aR counter -0.2.
Screening COc1ccccc1N(C)S(=O)(=O)c1ccc(C(=O)Nc2cccc(Br)c2)cc1 returned OXTR potentiator -9.4, TAAR1 antag 69.6*, TAAR1 ag 6.2, OXTR ag 3.0, V1aR counter 3.7, nonsel antag count 36.4*, TAAR1 antag conf 38.3, Ga16 ag counter 7.1 and TAAR1 ag counter 2.0.
`Cc1nc2ccc3nc(NC(=O)C4COc5ccccc5O4)sc3c2s1` (stereo unspecified) gave OXTR potentiator -5.4, TAAR1 antag 60.7*, TAAR1 ag 1.2, OXTR ag -0.1, V1aR counter 0.6, nonsel antag count 28.8*, TAAR1 antag conf 29.6, Ga16 ag counter 2.1 and TAAR1 ag counter 0.6.
Screening CC(=O)c1c(C)[nH]c(C(=O)OCC(=O)c2ccc3c(c2)NC(=O)CO3)c1C returned OXTR potentiator -5.0, TAAR1 antag 38.6, TAAR1 ag 14.0, OXTR ag 2.1 and V1aR counter 1.7.
For CCS(=O)(=O)N1N=C(c2cccs2)CC1c1cc2cc(C)ccc2nc1Cl (stereo unspecified) the results were OXTR potentiator -1.9, TAAR1 antag 49.5*, TAAR1 ag 4.7, OXTR ag 1.0, V1aR counter 0.7, nonsel antag count 10.9, TAAR1 antag conf 18.5, Ga16 ag counter 10.1 and TAAR1 ag counter 8.8.
O=C(Nc1ccccc1N1CCOCC1)c1cc(-c2ccncc2)nc2ccccc12 was read as OXTR potentiator 1.2, TAAR1 antag 63.4*, TAAR1 ag 16.2, OXTR ag -1.3, V1aR counter -0.5, nonsel antag count 27.1*, TAAR1 antag conf 43.6, Ga16 ag counter 7.9 and TAAR1 ag counter 8.5.
`COc1ccc(OC)c(-c2cc(C(=O)N3CCN(c4ncccn4)CC3)c3ccccc3n2)c1` gave OXTR potentiator -1.9, TAAR1 antag 78.4*, TAAR1 ag 11.2, OXTR ag -2.6, V1aR counter 0.8, nonsel antag count 27.6*, TAAR1 antag conf 46.9, Ga16 ag counter 7.5 and TAAR1 ag counter 20.0.
Screening CCN(CC(=O)NC1CCCC1)S(=O)(=O)c1ccc(F)cc1 returned OXTR potentiator -2.6, TAAR1 antag -20.3, TAAR1 ag 0.4, OXTR ag -0.8 and V1aR counter 1.1.
Screening O=C(CSc1nnc(-c2ccc(Br)cc2)o1)Nc1cccc2ccccc12 returned OXTR potentiator -0.3, TAAR1 antag 58.5*, TAAR1 ag 20.1, OXTR ag -0.8, V1aR counter 0.3, nonsel antag count 30.1*, TAAR1 antag conf 19.4, Ga16 ag counter 4.8 and TAAR1 ag counter 4.4.
Screening CCOC(=O)C(CCc1ccccn1)c1ccccc1 (stereo unspecified) returned TAAR1 antag -1.1 and TAAR1 ag -1.3.
For COc1ccc(CCNC(=O)CNC(=O)c2nn(-c3ccc(OC)c(OC)c3)c(=O)c3ccccc23)cc1OC the results were OXTR potentiator -4.4, TAAR1 antag 52.8*, TAAR1 ag 16.9, OXTR ag -0.8, V1aR counter 0.5, nonsel antag count 32.5*, TAAR1 antag conf 50.6*, Ga16 ag counter 11.8* and TAAR1 ag counter 9.4.
